NR2E3 ag-1: NR2E3 agonists in two-hybrid cells, primary screen, cell-based, luminescence, CHO-S, Gal4-NCOR/VP16-NR2E3; Photoreceptor-specific nuclear receptor (Homo sapiens), Q9Y5X4; luciferase; inhibition of corepressor binding, % at 3.98 µM; 360,000 compounds, 0.35% hits;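 active = inhibition above the mean of all tested compounds plus 3 SD, cut at about 70% in these data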;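 also: higher means lower luciferase signal from less NR2E3 corepressor binding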
Target sequence (Q9Y5X4 whole entry, looked up, the tested form may be a part): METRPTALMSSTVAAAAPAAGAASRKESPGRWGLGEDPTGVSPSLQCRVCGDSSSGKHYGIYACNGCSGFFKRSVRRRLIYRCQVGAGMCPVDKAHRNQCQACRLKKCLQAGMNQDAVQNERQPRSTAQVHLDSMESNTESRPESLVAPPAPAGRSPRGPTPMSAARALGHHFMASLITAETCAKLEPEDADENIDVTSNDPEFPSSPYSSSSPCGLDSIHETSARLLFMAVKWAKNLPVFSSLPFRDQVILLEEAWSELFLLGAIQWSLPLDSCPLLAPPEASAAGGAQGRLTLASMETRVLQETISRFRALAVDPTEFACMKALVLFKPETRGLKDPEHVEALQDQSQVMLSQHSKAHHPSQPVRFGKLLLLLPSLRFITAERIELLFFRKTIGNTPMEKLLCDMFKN
Rev-erbA mod: modulators of Rev-erb alpha DNA binding, primary screen, biochemical, FITC-DNA, fluorescence polarization, uHTS; 370,000 compounds, 0.79% hits; Rev-erbα–FITC-DNA binding, 90 min; activity, % at 10 µM;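 active = activity above about 14%, limit read from the data; passing the limit was not always enough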
PG9 Ab binder: binders of HIV-1 gp120 antibody PG9, primary screen, biochemical, TR-FRET; inhibition, % at 6.7 µM; TR-FRET gp120-PG9 antibody binding; 360,000 compounds, 0.43% hits; HIV-1 gp120 / PG9 antibody interaction; in the data active = inhibition above about 8.5%
GalR3 antag: GalR3 antagonists in HEK293 cells, primary screen, cell-based, fluorescence readout; 360,000 compounds, 0.44% hits; inhibition, % at 3 µM; HEK293 GalR3-CNG cAMP membrane potential fluorescence; galR3 body fused to GalR1 C-terminus; Galanin receptor type 3 (Homo sapiens), O60755;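 active = inhibition above the screen-wide average plus 3 SD, cut at about 13% in these data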;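 also: forskolin and galanin both at EC90 stimulate the cells; cAMP rise reported by CNG channel membrane potential dye signal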
Target sequence (O60755 1-299 limits assumed): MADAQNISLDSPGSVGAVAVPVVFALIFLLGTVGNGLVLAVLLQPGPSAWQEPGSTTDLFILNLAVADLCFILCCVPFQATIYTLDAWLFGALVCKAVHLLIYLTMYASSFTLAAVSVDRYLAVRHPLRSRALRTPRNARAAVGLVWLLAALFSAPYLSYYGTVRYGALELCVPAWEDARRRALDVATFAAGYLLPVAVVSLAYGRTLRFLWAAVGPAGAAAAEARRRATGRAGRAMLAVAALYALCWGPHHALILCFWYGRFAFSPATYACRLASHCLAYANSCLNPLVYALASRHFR
NR2E3 ag-2: inhibitors of NR2E3-RetCOR corepressor binding, primary screen, NR2E3 agonist project, biochemical, TR-FRET, GST-NR2E3, biotin-RetCOR; AID 2300, 2010; Photoreceptor-specific nuclear receptor (Homo sapiens), Q9Y5X4; 1536-well; 320,000 compounds, 0.12% hits; inhibition of corepressor binding, % at 4.78 µM;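 active = percent inhibition above the cutoff of mean plus 3 SD of all tested compounds, set per screening campaign, cut at about 20% in these data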
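System: GST-tagged NR2E3 plus biotinylated RetCOR corepressor; Buffer or medium: pH 7.5 Tris-based buffer; Probe or stimulus: RetCOR corepressor, biotinylated, 7 nM; Doses: compound at 4.8 µM, single dose; Schedule: 5 h incubation at 4 °C; Technique: time-resolved FRET; Evaluation: percent inhibition of TR-FRET ratio; Replication: one well per compound, singlicate testing.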
PG9 binder conf: binders of anti-gp120 antibody PG9, confirmation, biochemical, TR-FRET; 1,500 compounds, 90% hits; shares compounds with PG9 Ab binder; inhibition, % at 6.7 µM; TR-FRET PG9 antibody binding; in the data active = inhibition above about 9%
PGV04 Ab binding: binders of control antibody PGV04, counter-screen for PG9 antibody binder project, biochemical, TR-FRET, distinct HIV envelope site | shares compounds with PG9 Ab binder | TR-FRET PGV04 antibody-gp120 binding | inhibition, % at 6.7 µM | 1,500 compounds, 95% hits | AID 651604, 2012; in the data active = inhibition above about 9.5%
PG9 binder DR: small-molecule binders of antibody PG9, dose response, biochemical, TR-FRET, HIV-1 gp120 antibody. shares compounds with PG9 Ab binder. TR-FRET PG9 antibody-gp120 binding inhibition. IC50, µM. 95 tested, under 10 active; in the data active = IC50 below about 10 µM
PGV04 DR counter: binders of control antibody PGV04, dose response, counter-screen for PG9 antibody binder project, biochemical, TR-FRET, distinct HIV envelope site. shares compounds with PG9 Ab binder. TR-FRET binding to control antibody PGV04. IC50, µM. 95 compounds, 20% hits
PG126 binding DR: binders of control antibody PG126, dose response, counter-screen for PG9 antibody binder project, biochemical, TR-FRET, distinct HIV envelope site. TR-FRET binding to antibody PG126, counterscreen. shares compounds with PG9 Ab binder. IC50, µM. 95 compounds, 20% hits. AID 651939, 2012
NR1D1 mod conf: modulators of Rev-erb alpha DNA binding, confirmation, biochemical, FITC-DNA, fluorescence polarization, single point; shares compounds with Rev-erbA mod; 90 min; 3,000 compounds, 61% hits; activation, % at 25 µM;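 active = activation at or above a set limit, or at least 3 SD above the negative control mean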
RORg DNA counter: modulation of RORgamma DNA binding, dose response, counter-screen for Rev-erb alpha modulator project, biochemical, fluorescence polarization, FITC-DNA; IC50, µM; 910 compounds, 8% hits; shares compounds with Rev-erbA mod; purified RORgamma protein-FITC-DNA binding;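 active = Compounds whose fitted half-maximal concentration for disrupting protein-DNA binding is below 10 micromolar; the record names Rev-erb in its text, so the target is in doubt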
Each line names hits and unclear results; the compound was inactive in the other large screens (follow-up assays come after a bar, where shown). Shown are actives, neighbours in structure and some others; about 1.8% of the full set was active somewhere. Rule as the data show it, unless noted: active = IC50 below about 9 µM; inactive = the rest.

CCC(C)[C@H]1CNCCN1CCc1cc(C(F)(F)F)cc(C(F)(F)F)c1 (some centres undefined)	none
COC(=O)C12C=C3CC(c4ccc(C)s4)=C3C(=O)N1Cc1[nH]c3ccccc3c1C2 (centres undefined)	none (no result: NR2E3 ag-1, PG9 Ab binder, GalR3 antag, NR2E3 ag-2)
Cc1ccc(CSc2nc3ccncc3n2CC(=O)Nc2cc(C)cc(C)c2)cc1	Rev-erbA mod 80.7, PG9 Ab binder 24.9 (no result: GalR3 antag) | PG9 binder conf 32.2 | PGV04 Ab binding 49.5 | NR1D1 mod conf 34.1 | RORg DNA counter 0.258
CCN(c1ccccc1)S(=O)(=O)c1ccc2[nH]cc(C(=O)N3CCOCC3)c(=O)c2c1	PG9 Ab binder 9.1 | PG9 binder conf inactive | PGV04 Ab binding 9.9
CCCCCCCCCCCC(=O)OCC(O)CO (centres undefined)	none (no result: NR2E3 ag-1, PG9 Ab binder, GalR3 antag, NR2E3 ag-2)
Cc1ccc(-c2cccc3[nH]cc(C)c23)s1	none (no result: NR2E3 ag-1, PG9 Ab binder, GalR3 antag, NR2E3 ag-2)
CCCCCCCC(=O)N/N=C(\C)c1ccc(N)cc1	none (no result: NR2E3 ag-1, Rev-erbA mod, PG9 Ab binder, GalR3 antag)
CC1CCN(c2nc(-c3ccccc3O)nc3ccccc23)CC1	none
CCC(C)c1ccc(C(C)NC(=S)NCc2ccc(F)cc2)cc1 (centres undefined)	none
CCSc1nnc(NC(=O)c2csc(C)c2)s1	PG9 Ab binder 12 | PG9 binder conf 19 | PGV04 Ab binding 31
COc1cc(C(=O)Nc2cccc(-c3nc4cc(C)ccc4o3)c2C)cc(OC)c1OC	PG9 Ab binder 12 | PG9 binder conf 17 | PGV04 Ab binding 27
COc1ccc(-n2nnnc2SCC(=O)c2cccc(OC)c2)cc1	none
O=C1O[C@H](C(O)CO)C(O)=C1O (some centres undefined)	none (no result: NR2E3 ag-1, PG9 Ab binder, GalR3 antag, NR2E3 ag-2)
COc1cc(-c2ccc3c(=O)c4ccccc4sc3c2)cc(OC)c1OC	Rev-erbA mod 75.7, PG9 Ab binder 17.0 (no result: NR2E3 ag-2) | PG9 binder conf 20.4 | PGV04 Ab binding 31.3 | NR1D1 mod conf 48.6 | RORg DNA counter inactive
C#CCOCCOCCOCCNc1nc(N2CCN(C(=O)[C@H]([C@@H](C)CC)n3cc(CCCCN)nn3)CC2)nc(N2CCN(C(=O)[C@H](CCCCN)n3cc(CC(C)O)nn3)CC2)n1 (some centres undefined)	none
COc1ccc(/C(O)=C2/C(=O)C(=O)N(CCCN(C)C)C2c2ccc(Cl)cc2)cc1OC (centres undefined)	PG9 Ab binder 13 | PG9 binder conf 23 | PGV04 Ab binding 30
CC(=O)/C(=N/Nc1ccccc1)N1CCOCC1	none
CCOC(=O)[C@]12CCCC3=C1N(CCC3)C(=O)[C@@H](CC(=O)N1CCN(C(=O)c3ccco3)CC1)C2	none (no result: NR2E3 ag-1, PG9 Ab binder, GalR3 antag, NR2E3 ag-2)
COC(=O)c1cc(C2(c3c[nH]c4ccccc34)CCN(C(=O)OC(C)(C)C)CC2)n2ccccc12	none (no result: NR2E3 ag-1, PG9 Ab binder, GalR3 antag, NR2E3 ag-2)
Cc1cccc(NC(=O)C2CCCN(S(=O)(=O)c3cccc4nsnc34)C2)c1 (centres undefined)	Rev-erbA mod 154.6, PG9 Ab binder 65.5 | PG9 binder conf 64.0 | PGV04 Ab binding 58.2 | PG9 binder DR 4.29 | PGV04 DR counter 3.88 | PG126 binding DR 4.33 | NR1D1 mod conf 78.6 | RORg DNA counter inactive
Cc1ccc(Cl)cc1NS(=O)(=O)c1ccc(-n2cccn2)cc1	none
COc1ccc(CNC(=O)Cn2nc(-c3ccc4c(c3)OCCO4)ccc2=O)cc1	none
CCSc1nnc(NC(=O)COc2ccc3ccccc3c2)s1	PG9 Ab binder 14 | PG9 binder conf 20 | PGV04 Ab binding 35
Cc1nc(N2CCN(C(=O)C3CC3)CC2)c2c3c(sc2n1)CC(C)CC3 (centres undefined)	none (no result: NR2E3 ag-1, PG9 Ab binder, GalR3 antag, NR2E3 ag-2)
COc1ccc(C(=O)NC(=S)Nc2ccc3[nH]c(=O)[nH]c3c2)c(OC)c1	Rev-erbA mod 100.8, PG9 Ab binder 36.5 | PG9 binder conf 53.5 | PGV04 Ab binding 51.8 | PG9 binder DR inactive | PGV04 DR counter 6.27 | PG126 binding DR 6.84 | NR1D1 mod conf 54.6 | RORg DNA counter inactive
COCc1cc(C)n(CC(=O)Nc2ccc(Cl)cc2Cl)c(=O)c1C#N	PG9 Ab binder 8.8 | PG9 binder conf inactive | PGV04 Ab binding inactive | PG9 binder DR inactive | PGV04 DR counter inactive | PG126 binding DR inactive
Cc1ccccc1OCC(=O)Nc1ccc2c(c1)C(=O)c1ccccc1C2=O	Rev-erbA mod 272.8, PG9 Ab binder 25.1 | PG9 binder conf 73.0 | PGV04 Ab binding 91.4 | NR1D1 mod conf 220.8 | RORg DNA counter 6.87
CCCNC(=O)Cc1c(OC)ccc2cc(Br)ccc12	PG9 Ab binder 11 | PG9 binder conf 24 | PGV04 Ab binding 31
Cc1cc(N2CCN(C(=O)OC(C)(C)C)C[C@H]2C)ccc1N1CCN(Cc2ccccc2)[C@@H](C)C1	none (no result: NR2E3 ag-1, NR2E3 ag-2)
COC(=O)[C@]12C[C@H](CC(=O)NCCC(C)C)C(=O)N(CCc3ccc(OC)c(OC)c3)C1=C[C@H](COCc1ccccc1)O[C@@H]2C	none (no result: NR2E3 ag-1, PG9 Ab binder, GalR3 antag, NR2E3 ag-2)

Screening data as filed in PubChem BioAssay.
